Among the data in PubChem BioAssay AID504516 (Sanford-Burnham Center for Chemical Genomics, 2011) are IC50 values, retold here.

The subject of the experiment is Jurkat NF-kB luciferase, PMA/ionomycin, luminescence 16 h. Kind of experiment: NF-kB reporter inhibition in Jurkat T cells, SAR follow-up, counter-screen for B-cell antigen receptor NF-kB inhibitors, cell-based, luminescence (AID 504516). The procedure, abridged:
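System: Jurkat NF-kB luciferase reporter cells / Quantity: 8000 reporter cells per well / Doses: test compounds in dose-response series / Timing: 1 h compound pre-treatment, 16 h stimulation, 37 °C, 5% CO2 / Measured by: SteadyGlo luminescence / Controls: DMSO-only wells and wells without PMA/ionomycin agonist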

Calls of active or inactive are those of the source.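 How the source made its calls: active means IC50 at or below 20 µM; inactive means the rest.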

For `Cc1oc(-c2ccc(OC(F)(F)F)cc2)nc1CSCC(=O)O`, the IC50 was 0.22 µM.

Take `CCCOc1ccc(-c2nc(CSCC(=O)NCc3ccco3)c(C)o2)cc1`: the IC50 is > 79 µM (inactive).

Take `COc1cccc(-c2cc(=O)c3cc(NC(=O)c4ccc(N(C)C)cc4)ccc3[nH]2)c1`: the IC50 is > 79 µM (inactive).

For `CNC(=O)CCc1nc(-c2ccccc2)no1`, the IC50 is > 79 µM (inactive).

Regarding `CCOc1ccc(-c2nc(CSCC(N)=O)c(C)o2)cc1`, the IC50 is > 79 µM (inactive).

As to `C#CCNC(=O)CSCc1nc(-c2ccc(OCC)cc2)oc1C`, the IC50 was > 79 µM (inactive).

For the molecule `CCc1ccc(-c2nc(CSCC(=O)NC3CC3)c(-c3ccccc3)o2)cc1`, the IC50 was 72.8 µM (inactive).

Regarding `CCCOc1ccc(-c2nc(CSCC(=O)NC3CC3)c(C)o2)cc1`, the IC50 was > 79 µM (inactive).

Take `CCC(C)NC(=O)CCc1nc(-c2ccc(C(C)(C)C)cc2)no1` (stereo not drawn): the IC50 is > 79 µM (inactive).

For `CCNC(=O)CCc1nc(-c2ccccc2)no1`, the IC50 is > 79 µM (inactive).

`CCC(C)NC(=O)CCc1nc(-c2ccc(C(C)C)cc2)no1` (stereo not drawn): the IC50 is > 79 µM (inactive).

For `CCCCOc1ccc(-c2nc(CSCC(=O)NC3CC3)c(C)o2)cc1`, the IC50 is > 79 µM (inactive).

Take `CCNC(=O)CCc1nc(-c2ccc(OCC)cc2)no1`: the IC50 was > 79 µM (inactive).

With `CC(C)(C)c1ccc(-c2noc(CCC(=O)O)n2)cc1`, the IC50 is 0.2 µM.

As to `CCC(C)NC(=O)CCc1nc(-c2ccccc2)no1` (stereo not drawn), the IC50 is > 79 µM (inactive).

For `CCc1ccc(-c2noc(CCC(=O)NC(C)CC)n2)cc1` (stereo not drawn), the IC50 is > 79 µM (inactive).

As for `CCNC(=O)CCc1nc(-c2ccc(C(C)C)cc2)no1`, the IC50 is > 79 µM (inactive).

In the case of `Cc1oc(-c2ccc(C(F)(F)F)cc2)nc1CSCC(=O)NC1CC1`, the IC50 is > 79 µM (inactive).

Take `CCOc1ccc(-c2nc(CSCC(=O)O)c(C)o2)cc1`: the IC50 is < 0.15 µM.

As to `CCOc1ccc(-c2nc(CSCC(=O)N3CCOCC3)c(C)o2)cc1`, the IC50 is > 79 µM (inactive).

On to `CCc1ccc(-c2noc(CCC(=O)NC)n2)cc1`, for which the IC50 is > 79 µM (inactive).

With `CCOc1ccc(-c2nc(CSCC(=O)NC3CCC3)c(C)o2)cc1`, the IC50 was 26.4 µM (inactive).

Consider `CCCOc1ccc(-c2nc(CSCC(=O)O)c(C)o2)cc1`, for which the IC50 was < 0.15 µM.

As to `CC(C)(C)c1ccc(-c2noc(CCC(=O)NC3CCC3)n2)cc1`, the IC50 was 0.94 µM.

With `CNC(=O)CCc1nc(-c2ccc(C(C)(C)C)cc2)no1`, the IC50 was > 79 µM (inactive).

Turning to `CCNC(=O)CCc1nc(-c2cccc(C)c2)no1`, the IC50 was > 79 µM (inactive).

`CCCCOc1ccc(-c2nc(CSCC(=O)NCc3ccco3)c(C)o2)cc1`: the IC50 is > 79 µM (inactive).

As for `Cc1oc(-c2ccc(OC(F)(F)F)cc2)nc1CSCC(=O)NC1CC1`, the IC50 was > 79 µM (inactive).

On to `CCNC(=O)CCc1nc(-c2ccc(C(C)(C)C)cc2)no1`, for which the IC50 was > 79 µM (inactive).

As to `CCNC(=O)CCc1nc(-c2c(Cl)cccc2Cl)no1`, the IC50 was > 79 µM (inactive).

`Cc1ccc(-c2nc(CSCC(=O)NC3CC3)c(C)o2)cc1`: the IC50 is > 79 µM (inactive).

Turning to `CCOc1ccccc1-c1nc(CSCC(=O)O)c(C)o1`, the IC50 is > 79 µM (inactive).

On to `CC(C)(C)NC(=O)CCc1nc(-c2ccccc2)no1`, for which the IC50 is > 79 µM (inactive).

Regarding `CCOc1ccc(-c2nc(CSCC(=O)NC3CC3)c(C)o2)cc1`, the IC50 is > 79 µM (inactive).

With `CCCCc1ccc(-c2noc(CCC(=O)NC(C)CC)n2)cc1` (stereo not drawn), the IC50 is 0.41 µM.

`CCNC(=O)CCc1nc(-c2ccc(CC)cc2)no1`: the IC50 was > 79 µM (inactive).

Turning to `CCCCc1ccc(-c2noc(CCC(=O)NC(C)(C)C)n2)cc1`, the IC50 was 1.62 µM.

`CC(C)(C)c1ccc(-c2noc(CCC(N)=O)n2)cc1`: the IC50 was 0.19 µM.

As to `CCOc1ccc(-c2nc(CSCC(=O)NC(C)(C)C)c(C)o2)cc1`, the half-maximal inhibitory concentration (IC50) is 10.8 µM.

On to `CNC(=O)CCc1nc(-c2ccc(C(C)C)cc2)no1`, for which the IC50 is > 79 µM (inactive).

Consider `CCN(CC)C(=O)CCc1nc(-c2ccc(C(C)(C)C)cc2)no1`, for which the IC50 was 16.4 µM.

Take `COc1ccc(-c2nc(CSCC(=O)NC3CC3)c(C)o2)cc1`: the IC50 was > 79 µM (inactive).

For the molecule `Cc1oc(-c2ccc(C(F)(F)F)cc2)nc1CSCC(=O)O`, the half-inhibitory concentration (IC50) was 0.52 µM.

For the molecule `CCc1ccc(-c2nc(CSCC(=O)NCc3ccco3)c(C)o2)cc1`, the IC50 is > 79 µM (inactive).

On to `CCOc1ccc(-c2nc(CSCC(=O)NC3CC3)c(-c3ccccc3)o2)cc1`, for which the IC50 was 54.6 µM (inactive).

Consider `CC(C)c1ccc(-c2noc(CCC(=O)NC3CC3)n2)cc1`, for which the IC50 is > 79 µM (inactive).

Regarding `CCNC(=O)CCc1nc(-c2ccccc2Cl)no1`, the IC50 is > 79 µM (inactive).

For the molecule `CCOC(=O)CC(NC(=O)c1ccc(Br)cc1)c1ccc(F)c([N+](=O)[O-])c1` (stereo not drawn), the IC50 is 42.7 µM (inactive).

Consider `CC(C)c1ccc(-c2noc(CCC(=O)NC(C)(C)C)n2)cc1`, for which the IC50 was 15.2 µM.

In the case of `CCNC(=O)CCc1nc(-c2cccc(F)c2)no1`, the IC50 is > 79 µM (inactive).

`CN(C)C(=O)CCc1nc(-c2ccc(C(C)(C)C)cc2)no1`: the IC50 is 71.3 µM (inactive).

With `CC(C)Nc1ccc(C(CC(=O)O)NC(=O)c2ccccc2)cc1[N+](=O)[O-]` (stereo not drawn), the IC50 is > 79 µM (inactive).

As to `COc1ccc(-c2nc(CSCC(=O)NCc3ccco3)c(C)o2)cc1`, the IC50 was > 79 µM (inactive).

Regarding `CCCCc1ccc(-c2noc(CCC(=O)NCC)n2)cc1`, the IC50 is > 79 µM (inactive).

For `Cc1oc(-c2ccccc2)nc1CSCC(=O)NC1CC1`, the IC50 was > 79 µM (inactive).

For the molecule `CCOc1ccc(-c2nc(CSCC(=O)NCC3CC3)c(C)o2)cc1`, the IC50 is 20.9 µM (inactive).

`CCNC(=O)CCc1nc(-c2ccccc2C)no1`: the IC50 is > 79 µM (inactive).

Turning to `CCOc1cccc(-c2nc(CSCC(=O)NC3CC3)c(C)o2)c1`, the IC50 is > 79 µM (inactive).

`COc1cccc(-c2cc(=O)c3cc(NC(=O)c4ccccc4)ccc3[nH]2)c1`: the IC50 is > 79 µM (inactive).

On to `O=C(CCc1nc(-c2ccccc2)no1)NC1CC1`, for which the IC50 was > 79 µM (inactive).

For the molecule `CCOc1ccc(-c2nc(CSCC(=O)NCc3ccco3)c(C)o2)cc1`, the IC50 is 25.4 µM (inactive).

For the molecule `CCCCc1ccc(-c2noc(CCC(=O)NC3CC3)n2)cc1`, the IC50 is 1.25 µM.

Regarding `CCOc1ccc(-c2nc(CSCC(=O)N(C)C)c(C)o2)cc1`, the IC50 is > 79 µM (inactive).

On to `COC(=O)CCc1nc(-c2ccc(C(C)(C)C)cc2)no1`, for which the IC50 is < 0.16 µM.

On to `CCc1ccc(-c2nc(CSCC(=O)NC3CC3)c(C)o2)cc1`, for which the IC50 was > 79 µM (inactive).

For the molecule `CC(C)(C)c1ccc(-c2noc(CCC(=O)NC3CC3)n2)cc1`, the IC50 was 58.7 µM (inactive).

Take `CCOc1ccc(-c2nc(CSCC(=O)NC)c(C)o2)cc1`: the IC50 is > 79 µM (inactive).

On to `CCOc1ccc(-c2noc(CCC(=O)O)n2)cc1`, for which the IC50 is 9.25 µM.

For the molecule `CCc1ccc(-c2noc(CCC(=O)NC(C)(C)C)n2)cc1`, the IC50 is > 79 µM (inactive).

As for `COc1ccc(C(=O)Nc2ccc3[nH]c(-c4cccc(OC)c4)cc(=O)c3c2)cc1`, the IC50 was > 79 µM (inactive).

`CCNC(=O)CCc1nc(-c2cccc(OC)c2)no1`: the IC50 was > 79 µM (inactive).

For the molecule `Cc1oc(-c2ccccc2)nc1CSCC(=O)NCc1ccco1`, the IC50 was > 79 µM (inactive).

Take `Cc1ccc(-c2nc(CSCC(=O)NCc3ccco3)c(C)o2)cc1`: the IC50 was > 79 µM (inactive).

In the case of `CCc1ccc(-c2noc(CCC(=O)NC3CC3)n2)cc1`, the IC50 was > 79 µM (inactive).

Take `CCCCc1ccc(-c2noc(CCC(=O)NC)n2)cc1`: the IC50 was > 79 µM (inactive).

In the case of `CCCCOc1ccc(-c2nc(CSCC(=O)O)c(C)o2)cc1`, the half-maximal inhibitory concentration (IC50) is < 0.15 µM.

On to `O=C(O)CCc1nc(-c2ccccc2)no1`, for which the IC50 was > 79 µM (inactive).

As to `CCOc1ccccc1-c1nc(CSCC(=O)NC2CC2)c(C)o1`, the IC50 was > 79 µM (inactive).
